Values after ≈ are worked out from the molar mass of the structure shown.
Experiments:
Assay type in all cases: functional
Plasmodium falciparum [1] = experiment: Antimalarial activity against chloroquine-sensitive Plasmodium falciparum D6 infected type A+ human erythrocytes by [3H]hypoxanthine uptake; conditions: read-out: ED50 (the source's name)
Summary of the method: (§1)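 P. falciparum (chloroquine-sensitive D-6, chloroquine-resistant W-2) in type A+ human erythrocytes, 6% hematocrit, RPMI-1640 with 32 mM NaHCO3, 25 mM HEPES, 10% heat-inactivated A+ human plasma; 5% O2/5% CO2/90% N2, 37°. Test compounds in duplicate at 125,000–3 ng/ml; quinine control 250–0.3 ng/ml. ED50 = 50% inhibition of parasite [3H]hypoxanthine incorporation vs zero-drug controls, by non-linear regression.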

Plasmodium falciparum [2] = experiment: Antimalarial activity against chloroquine-resistant Plasmodium falciparum W2 infected type A+ human erythrocytes by [3H]hypoxanthine uptake; conditions: read-out: ED50 (the source's name); summary of the method: as §1
[3] = Cytotoxicity against human multidrug-sensitive KB3 cells; conditions: read-out: ED50 (the source's name)
[4] = Cytotoxicity against human multidrug-resistant KBV1 cells; conditions: KB-V1, read-out: ED50 (the source's name)
P388 = experiment: Cytotoxicity against mouse P388 cells; conditions: read-out: ED50 (the source's name)

| Structure (SMILES) | EC50 (Plasmodium falciparum [1]) | EC50 (Plasmodium falciparum [2]) | EC50 [3] | EC50 [4] | EC50 (P388) |
| --- | --- | --- | --- | --- | --- |
| COc1ccc2cc1Oc1ccc(cc1)C[C@H]1c3c(cc(OC)c(O)c3Oc3cc4c(cc3OC)CCN(C)[C@H]4C2)CCN1C | 0.029 µg/mL (≈ 0.0476 µM) | 0.0406 µg/mL (≈ 0.0667 µM) | 2.2 µg/mL (≈ 3.61 µM) | 4.4 µg/mL (≈ 7.23 µM) | 0.57 µg/mL (≈ 0.936 µM) |
| COc1ccc2cc1Oc1ccc(cc1)C[C@H]1c3cc(c(OC)cc3CCN1C)Oc1c(O)c(OC)cc3c1[C@@H](C2)N(C)CC3 | 0.0651 µg/mL (≈ 0.107 µM) | 0.078 µg/mL (≈ 0.128 µM) | 3.4 µg/mL (≈ 5.59 µM) | 11 µg/mL (≈ 18.1 µM) | 0.36 µg/mL (≈ 0.591 µM) |
| COc1ccc2cc1Oc1ccc(cc1)C[C@@H]1c3cc(c(OC)cc3CCN1C)Oc1c(O)c(OC)cc3c1[C@@H](C2)N(C)CC3 | 0.0527 µg/mL (≈ 0.0866 µM) | 0.164 µg/mL (≈ 0.269 µM) | 9.8 µg/mL (≈ 16.1 µM) | 11 µg/mL (≈ 18.1 µM) | 0.25 µg/mL (≈ 0.411 µM) |
| C=C[C@H]1CN2CC[C@H]1C[C@H]2[C@H](O)c1ccnc2ccc(OC)cc12 [QUININE] | 0.0076 µg/mL (≈ 0.0234 µM) | 0.0308 µg/mL (≈ 0.0949 µM) | > 20 µg/mL | > 20 µg/mL | > 5 µg/mL |
| COc1ccc2cc1Oc1ccc(cc1)C[C@H]1c3c(cc(OC)c(O)c3Oc3cc4c(cc3OC)CCN(C)[C@@H]4C2)CCN1C [HOMOAROMOLINE] | 0.232 µg/mL (≈ 0.381 µM) | 0.451 µg/mL (≈ 0.741 µM) | 3.6 µg/mL (≈ 5.91 µM) | 15 µg/mL (≈ 24.6 µM) | 0.31 µg/mL (≈ 0.509 µM) |
| COc1ccc2cc1Oc1ccc(cc1)C[C@H]1c3cc(c(OC)cc3CCN1C)Oc1c(OC)c(OC)cc3c1[C@H](C2)N(C)CC3 [FANCHININ] | 0.179 µg/mL (≈ 0.287 µM) | 0.16 µg/mL (≈ 0.257 µM) | 2.1 µg/mL (≈ 3.37 µM) | 3.7 µg/mL (≈ 5.94 µM) | 0.4 µg/mL (≈ 0.642 µM) |

Reference: ChEMBL document CHEMBL1147330, “Cytotoxic and antimalarial bisbenzylisoquinoline alkaloids from Cyclea barbata” (1993)
